{"source": "ChEMBL document CHEMBL1221308", "about": "“Synthesis and biological evaluation of new jasplakinolide (jaspamide) analogs” (Bioorg Med Chem Lett, 2010)", "data": [{"system": "CA46", "experiment": "(§1) Growth inhibition of human CA46 cells […] after 24 hrs", "assay_type": "functional, cell-based", "details": "Homo sapiens, CA46, 24 h", "procedure,_shortened": "(§2)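 Human CA46 Burkitt lymphoma cells treated for 24 h; growth read as cell number, IC50 derived from that count.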", "units": {"IC50": "nM"}, "values": [{"molecule": "C/C1=C\\[C@H](C)C[C@H](C)OC(=O)C[C@H](c2ccccc2)NC(=O)[C@@H](Cc2c(Br)[nH]c3ccccc23)N(C)C(=O)[C@H](C)NC(=O)CC1", "IC50": 200}, {"molecule": "COc1ccc([C@H]2CC(=O)O[C@@H](C)C[C@@H](C)/C=C(\\C)CCC(=O)N[C@@H](C)C(=O)N[C@H](Cc3c(Br)[nH]c4ccccc34)C(=O)N2)cc1", "IC50": 3000}, {"molecule": "COc1ccc([C@H]2CC(=O)O[C@@H](C)C[C@@H](C)/C=C(\\C)CCC(=O)NCC(=O)N(C)[C@H](Cc3c(Br)[nH]c4ccccc34)C(=O)N2)cc1", "IC50": 300}, {"molecule": "COc1ccc([C@H]2CC(=O)O[C@@H](C)C[C@@H](C)/C=C(\\C)C[C@@H](C)C(=O)N[C@@H](C)C(=O)N(C)[C@H](Cc3c(Br)[nH]c4ccccc34)C(=O)N2)cc1", "IC50": 20}, {"molecule": "COc1ccc([C@H]2CC(=O)O[C@@H](C)C[C@@H](C)/C=C(\\C)CCC(=O)N[C@@H](C)C(=O)N(C)[C@H](Cc3c[nH]c4ccccc34)C(=O)N2)cc1", "IC50": 200}]}, {"system": "CA46", "experiment": "as §1", "assay_type": "functional, cell-based", "details": "ca46", "procedure,_shortened": "as §2", "units": {"IC50": "nM"}, "values": [{"molecule": "COc1ccc([C@H]2CC(=O)NC(C)C[C@@H](C)/C=C(\\C)CCC(=O)N[C@@H](C)C(=O)N(C)[C@H](Cc3c(Br)[nH]c4ccccc34)C(=O)N2)cc1", "note": "(single isomer, unassigned; diastereomer 2)", "IC50": 3000}, {"molecule": "COc1ccc([C@H]2CC(=O)NC(C)C[C@@H](C)/C=C(\\C)CCC(=O)N[C@@H](C)C(=O)N(C)[C@H](Cc3c(Br)[nH]c4ccccc34)C(=O)N2)cc1", "note": "(stereo in doubt)", "IC50": 750}]}]}
